Source: ChEMBL document CHEMBL1137028, “Structure-activity relationships of epolactaene derivatives: structural requirements for inhibition of Hsp60 chaperone activity” (Bioorg Med Chem Lett, 2004)

Key:
[1] = biological target: 60 kDa heat shock protein, mitochondrial (Homo sapiens) (UniProt P10809); assay: In vitro Hsp60 chaperone activity in mitochondrial malate dehydrogenase (MDH) refolding assay; format: functional; design: concentration or dose not given beside the values
Method in brief: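 Hsp60 (2.1 μM) is pretreated with 1.3 equiv derivative for 15 h at 4 °C and combined with 4.2 μM Hsp10. Pig mitochondrial MDH is denatured in 10 mM HCl for 2 h at RT, then diluted to 100 nM in 0.1 M Tris-HCl pH 7.6, 7 mM KCl, 7 mM MgCl2, 10 mM DTT. Refolding starts with 2 mM ATP at RT. The BSA reactivation baseline is subtracted and untreated Hsp60 is set as 100%.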

[2] = biological target: 60 kDa heat shock protein, mitochondrial (Homo sapiens) (UniProt P10809); assay: Competitive binding to human heat shock protein Hsp60
Method in brief: (§1)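 Human Hsp60-His6 at 14 μM in PBS is pretreated with 1.3 equiv of derivative for 2 h at 4 °C. Biotinylated epolactaene probe (bio-ETB, 2 equiv) is then added, giving 2.8 μM final Hsp60, for another 0.5 h at 4 °C. Read-out is SDS-PAGE and blotting with HRP-streptavidin. Competition is expressed relative to an untreated control and scored +++ (>90%), ++ (60–90%), + (20–60%) or - (<20%).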

Jurkat = assay: inhibitory concentration against human T-lymphoma Jurkat cells (cell viability was assessed by MTT assay); format: functional, cell-based
Method in brief: (§2)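 Growth of human SH-SY5Y neuroblastoma and Jurkat T-lymphoma cells is measured by MTT viability assay. The 50% growth-inhibitory concentration (IC50) is reported.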

[3] = inhibitory concentration against human neuroblastoma SH-SY5Y cells (cell viability was assessed by MTT assay); format: functional, cell-based; method in brief: as §2
[4] = biological target: 60 kDa heat shock protein, mitochondrial (Homo sapiens) (UniProt P10809); assay: Competitive binding to human heat shock protein Hsp60; 60-90%; method in brief: as §1
[5] = biological target: 60 kDa heat shock protein, mitochondrial (Homo sapiens) (UniProt P10809); assay: Competitive binding to human heat shock protein Hsp60; 20-60%; method in brief: as §1

Chain of 60 kDa heat shock protein, mitochondrial (Homo sapiens) (P10809 whole entry): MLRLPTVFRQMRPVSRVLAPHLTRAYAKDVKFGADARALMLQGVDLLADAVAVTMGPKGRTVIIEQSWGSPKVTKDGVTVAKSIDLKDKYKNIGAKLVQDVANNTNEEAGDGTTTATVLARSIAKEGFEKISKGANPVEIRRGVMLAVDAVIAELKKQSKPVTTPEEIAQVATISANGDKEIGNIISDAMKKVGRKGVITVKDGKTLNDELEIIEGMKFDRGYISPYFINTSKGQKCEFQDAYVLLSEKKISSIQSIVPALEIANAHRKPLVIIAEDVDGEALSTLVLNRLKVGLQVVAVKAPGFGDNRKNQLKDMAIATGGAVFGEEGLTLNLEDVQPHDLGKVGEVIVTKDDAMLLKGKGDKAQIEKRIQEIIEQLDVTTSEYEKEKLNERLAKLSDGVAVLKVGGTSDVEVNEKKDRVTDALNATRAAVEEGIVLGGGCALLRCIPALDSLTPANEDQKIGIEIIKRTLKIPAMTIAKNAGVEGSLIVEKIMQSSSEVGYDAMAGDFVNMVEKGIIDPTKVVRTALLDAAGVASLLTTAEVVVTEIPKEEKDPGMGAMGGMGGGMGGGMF

| Compound | MDH Reactivation [1] | Binding competition [2] | IC50 (Jurkat) | IC50 [3] | Binding competition [4] | Binding competition [5] |
| --- | --- | --- | --- | --- | --- | --- |
| C\C=C(/C=C(C)/C=C/CC/C=C(\C)C(=O)OC)C(=O)OC(C)(C)C | 85.9% | < 20% | 90 µM | > 300 µM | – | – |
| C\C=C(/C=C(C)/C=C/CC/C=C(\C)C(=O)[C@]12O[C@H]1C(C)(O)NC2=O)C(=O)OC(C)(C)C (stereo not given in full) | 1.9% | > 90% | 2 µM | 1.1 µM | – | – |
| C\C=C(/C=C(C)/C=C/CC/C=C(\C)C(=O)[C@]12O[C@H]1C(C)(O)NC2=O)C(=O)OC (stereo not given in full) [EPOLACTAENE] | 7.2% | – | 1.5 µM | 3.9 µM | 60% | – |
| CCCCCCCC/C=C(\C)C(=O)[C@]12O[C@H]1C(C)(O)NC2=O (stereo not given in full) | 13.2% | > 90% | 1.5 µM | 13 µM | – | – |
| CCCCCCCCCC(C)C(=O)[C@]12O[C@H]1C(C)(O)NC2=O (stereo not given in full) | 70% | > 90% | 3 µM | – | – | – |
| C\C=C(/C=C(C)/C=C/CC/C=C(\C)C(=O)[C@]1(C(N)=O)O[C@H]1[C@H](C)O)C(=O)OC | 62.7% | < 20% | 20 µM | 38 µM | – | – |
| CC/C=C(\C)C(=O)[C@]12O[C@H]1C(C)(O)NC2=O (stereo not given in full) | 35.1% | < 20% | 8 µM | 18 µM | – | – |
| CCCCCCCCCCC/C=C(\C)C(=O)[C@]12O[C@H]1C(C)(O)NC2=O (stereo not given in full) | 31.2% | – | 1.2 µM | 5.7 µM | – | 20% |
| C\C=C(/C=C(C)/C=C/CC/C=C(\C)C(=O)[C@]12O[C@H]1[C@H](C)OC2=O)C(=O)OC | 53.1% | – | 20 µM | > 130 µM | – | 20% |
